The results in this text go back to ChEMBL document CHEMBL4321879, “Novel Class of Colony-Stimulating Factor 1 Receptor Kinase Inhibitors Based on an o-Aminopyridyl Alkynyl Scaffold as Potential Treatment for Inflammatory Disorders” (J Med Chem, 2020).

Data set [1] addresses Fibroblast growth factor receptor 2 (Homo sapiens, UniProt P21802). The data set is described as follows: Inhibition of recombinant human N-terminal His6-tagged FGFR2 (456 to 770 residues) expressed in baculovirus infected Sf21 insect cells at 100 nM using poly (Glu, Tyr)4:1 as substrate measured after 1 hr by ELISA relative to control. In short, it runs like this:
(§1)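 Recombinant kinase was incubated with compound in reaction buffer containing 5 μM ATP, in wells precoated with poly(Glu,Tyr) 4:1, for 1 h at 37 °C. Phosphorylation was detected by ELISA.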

Data set [2] addresses Proto-oncogene tyrosine-protein kinase Src (Homo sapiens) (UniProt P12931). Kind of data set: Inhibition of recombinant human full-length N-terminal His6-tagged Src expressed in Sf21 insect cells at 10 nM using poly (Glu, Tyr)4:1 as substrate measured after 1 hr by ELISA relative to control. In short, it runs like this:
(§2)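 ELISA kinase assay: recombinant kinase added to wells precoated with poly(Glu,Tyr)4:1 and incubated with compound in reaction buffer containing 5 μM ATP, 37 °C for 1 h; wells then washed before antibody detection.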

The target of data set [3] is Ephrin type-A receptor 2 (Homo sapiens) (UniProt P29317). Kind of data set: Inhibition of recombinant human N-terminal His6-tagged EphA2 (596 to 900 residues) expressed in baculovirus infected Sf21 insect cells at 1000 nM using poly (Glu, Tyr)4:1 as substrate measured after 1 hr by ELISA relative to control. In short, it runs like this:
as §1

Data set [4] has as its target Focal adhesion kinase 1 (Homo sapiens) (UniProt Q05397). Kind of data set: Inhibition of recombinant human N-terminal His6-tagged FAK (411 to 686 residues) expressed in baculovirus infected Sf21 insect cells at 100 nM using poly (Glu, Tyr)4:1 as substrate measured after 1 hr by ELISA relative to control. In short, it runs like this: as §1
Data set [5] has as its target Tyrosine-protein kinase BTK (Homo sapiens) (UniProt Q06187). Kind of data set: Inhibition of recombinant human full-length N-terminal His6-tagged BTK expressed in baculovirus infected Sf21 insect cells at 1000 nM using poly (Glu, Tyr)4:1 as substrate measured after 1 hr by ELISA relative to control. An outline of the steps: as §2
For data set [6], the target named is Macrophage colony-stimulating factor 1 receptor (Homo sapiens, UniProt P07333). Kind of data set: Inhibition of recombinant CSF1R (unknown origin) using poly (Glu, Tyr)4:1 as substrate measured after 1 hr by ELISA.
Data set [7] in a line: Elimination half life in Sprague-Dawley rat at 2 mg/kg, iv administered […] by LC-MS/MS analysis. Type of data set: ADME, organism-based. As to conditions: in vivo, read-out: beta t1/2 (converted). An outline of the steps:
(§3)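 Male SD rats (200 ± 20 g) were fasted 12 h with free access to water, n = 3 per group. One group received 2 mg/kg iv in DMSO/EtOH/PEG300/saline (5/5/40/50). The other received 5 mg/kg by oral gavage in DMSO/HPMC (5/95). Femoral-vein plasma was taken at 15–1440 min, methanol-precipitated with internal standard, and measured by LC–MS/MS. Noncompartmental analysis; AUC by trapezoidal method.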

The target in data set [8] is Receptor tyrosine-protein kinase erbB-2 (Homo sapiens) (UniProt P04626). Kind of data set: Inhibition of recombinant Erbb2 (unknown origin) at 1000 nM using poly (Glu, Tyr)4:1 as substrate measured after 1 hr by ELISA relative to control. In short, it runs like this: as §1
Data set [9] is described as follows: Volume of distribution at steady state in Sprague-Dawley rat at 2 mg/kg, iv administered […] by LC-MS/MS analysis. Type of data set: ADME, organism-based. As to conditions: in vivo, read-out: Vdss. An outline of the steps: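 Male SD rats (200 ± 20 g), fasted 12 h, n = 3; single intravenous dose of 2 mg/kg in DMSO/EtOH/PEG300/saline (5/5/40/50). Femoral vein blood at 15–1440 min; plasma precipitated with methanol containing internal standard, assayed by LC–MS/MS; noncompartmental analysis (MRT = AUMC/AUC, Vss = CL × MRT).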

The next data set relates to RAW264.7. The data set is described as follows: Antiinflammatory activity in mouse RAW264.7 cells assessed as reduction in LPS-induced IL6 release measured after 24 hrs by ELISA. As to conditions: RAW264.7, 24 h. Type of data set: functional, cell-based. In short, it runs like this:
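RAW264.7 cells in DMEM with 10% FBS and 0.125% DMSO were incubated with compound, then primed with LPS 1 μg/mL for 24 h. Supernatant TNF-α and IL-6 measured by mouse ELISA. IC50 from log(inhibitor) versus normalized response nonlinear fit.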

Data set [10] can be described thus: MRT (infinity) in Sprague-Dawley rat at 5 mg/kg, po administered via gavage by LC-MS/MS analysis. It is filed as ADME, organism-based. As to conditions: in vivo. In short, it runs like this: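 Male SD rats (200 ± 20 g), fasted 12 h, n = 3; oral gavage 5 mg/kg in DMSO/HPMC (5/95). Femoral vein blood at 15–1440 min; plasma precipitated with methanol plus internal standard, LC–MS/MS; noncompartmental analysis, Tmax observed directly, MRT = AUMC/AUC.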

For data set [11], the target named is Tyrosine-protein kinase ABL1 (Homo sapiens) (UniProt P00519). The data set is described as follows: Inhibition of recombinant human N-terminal His6-tagged Abl (27 to end residues) expressed in baculovirus infected Sf21 insect cells at 1000 nM using poly (Glu, Tyr)4:1 as substrate measured after 1 hr by ELISA relative to control. In short, it runs like this:
as §1

Data set [12] concerns the target Voltage-gated inwardly rectifying potassium channel KCNH2 (Homo sapiens, UniProt Q12809). The data set is described as follows: Inhibition of human ERG by Qpatch automatic patch-clamp assays.
The target in data set [13] is Macrophage colony-stimulating factor 1 receptor (Mus musculus) (UniProt P09581). Kind of data set: Inhibition of CSF1R in CSF1-stimulated mouse RAW264.7 cells assessed as reduction in CSF1R phosphorylation preincubated for 6 hrs followed by CSF1 stimulation and measured after 20 mins by Western blot analysis. Type of data set: cell-based. An outline of the steps:
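RAW264.7 cells were plated in six-well plates overnight, treated with compound for 6 h, then stimulated with CSF-1 100 ng/mL for 20 min. Lysates were normalized by BCA, run on 10% SDS-PAGE, and blotted with antibodies to phospho-CSF1R (Tyr723), CSF1R, phospho-Akt (Ser473), Akt and actin.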

Data set [14] has as its target Vascular endothelial growth factor receptor 2 (Homo sapiens) (UniProt P35968). Kind of data set: Inhibition of recombinant human VEGFR2 (D1-7) expressed in Spodoptera frugiperda insect cells at 1000 nM using poly (Glu, Tyr)4:1 as substrate measured after 1 hr by ELISA relative to control. An outline of the steps: as §2
Data set [15] has as its target Proto-oncogene tyrosine-protein kinase Src (Homo sapiens) (UniProt P12931). Kind of data set: Inhibition of recombinant human full-length N-terminal His6-tagged Src expressed in Sf21 insect cells at 100 nM using poly (Glu, Tyr)4:1 as substrate measured after 1 hr by ELISA relative to control. In short, it runs like this:
as §2

Data set [16] is described as follows: AUC (0 to t) in Sprague-Dawley rat at 2 mg/kg, iv administered […] by LC-MS/MS analysis. It is filed as ADME, organism-based. As to conditions: in vivo. An outline of the steps:
as §3

The target in data set [17] is Vascular endothelial growth factor receptor 1 (Homo sapiens) (UniProt P17948). Kind of data set: Inhibition of recombinant human VEGFR1 expressed in Spodoptera frugiperda insect cells at 10 nM using poly (Glu, Tyr)4:1 as substrate measured after 1 hr by ELISA relative to control. In short, it runs like this:
as §2

The nature of data set [18]: Clearance in Sprague-Dawley rat at 2 mg/kg, iv administered […] by LC-MS/MS analysis. Type of data set: ADME, organism-based. As to conditions: in vivo. An outline of the steps: as §3

Proto-oncogene tyrosine-protein kinase Src (Homo sapiens), sequence (P12931 2-536 limits assumed): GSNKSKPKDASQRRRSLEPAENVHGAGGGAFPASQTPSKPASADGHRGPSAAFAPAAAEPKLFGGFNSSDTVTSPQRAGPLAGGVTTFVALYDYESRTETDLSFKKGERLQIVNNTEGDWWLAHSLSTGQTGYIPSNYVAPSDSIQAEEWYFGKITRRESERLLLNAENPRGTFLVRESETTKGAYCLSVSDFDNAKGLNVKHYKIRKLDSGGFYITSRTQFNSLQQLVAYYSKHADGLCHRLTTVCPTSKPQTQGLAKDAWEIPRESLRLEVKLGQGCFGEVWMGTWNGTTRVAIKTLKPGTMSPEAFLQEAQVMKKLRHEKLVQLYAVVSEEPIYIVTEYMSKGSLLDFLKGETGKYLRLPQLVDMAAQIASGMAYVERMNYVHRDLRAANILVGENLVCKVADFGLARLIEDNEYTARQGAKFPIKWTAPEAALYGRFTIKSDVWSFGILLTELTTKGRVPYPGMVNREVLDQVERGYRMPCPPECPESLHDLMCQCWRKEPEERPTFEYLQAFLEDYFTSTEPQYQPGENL
Voltage-gated inwardly rectifying potassium channel KCNH2, sequence (Q12809 whole entry): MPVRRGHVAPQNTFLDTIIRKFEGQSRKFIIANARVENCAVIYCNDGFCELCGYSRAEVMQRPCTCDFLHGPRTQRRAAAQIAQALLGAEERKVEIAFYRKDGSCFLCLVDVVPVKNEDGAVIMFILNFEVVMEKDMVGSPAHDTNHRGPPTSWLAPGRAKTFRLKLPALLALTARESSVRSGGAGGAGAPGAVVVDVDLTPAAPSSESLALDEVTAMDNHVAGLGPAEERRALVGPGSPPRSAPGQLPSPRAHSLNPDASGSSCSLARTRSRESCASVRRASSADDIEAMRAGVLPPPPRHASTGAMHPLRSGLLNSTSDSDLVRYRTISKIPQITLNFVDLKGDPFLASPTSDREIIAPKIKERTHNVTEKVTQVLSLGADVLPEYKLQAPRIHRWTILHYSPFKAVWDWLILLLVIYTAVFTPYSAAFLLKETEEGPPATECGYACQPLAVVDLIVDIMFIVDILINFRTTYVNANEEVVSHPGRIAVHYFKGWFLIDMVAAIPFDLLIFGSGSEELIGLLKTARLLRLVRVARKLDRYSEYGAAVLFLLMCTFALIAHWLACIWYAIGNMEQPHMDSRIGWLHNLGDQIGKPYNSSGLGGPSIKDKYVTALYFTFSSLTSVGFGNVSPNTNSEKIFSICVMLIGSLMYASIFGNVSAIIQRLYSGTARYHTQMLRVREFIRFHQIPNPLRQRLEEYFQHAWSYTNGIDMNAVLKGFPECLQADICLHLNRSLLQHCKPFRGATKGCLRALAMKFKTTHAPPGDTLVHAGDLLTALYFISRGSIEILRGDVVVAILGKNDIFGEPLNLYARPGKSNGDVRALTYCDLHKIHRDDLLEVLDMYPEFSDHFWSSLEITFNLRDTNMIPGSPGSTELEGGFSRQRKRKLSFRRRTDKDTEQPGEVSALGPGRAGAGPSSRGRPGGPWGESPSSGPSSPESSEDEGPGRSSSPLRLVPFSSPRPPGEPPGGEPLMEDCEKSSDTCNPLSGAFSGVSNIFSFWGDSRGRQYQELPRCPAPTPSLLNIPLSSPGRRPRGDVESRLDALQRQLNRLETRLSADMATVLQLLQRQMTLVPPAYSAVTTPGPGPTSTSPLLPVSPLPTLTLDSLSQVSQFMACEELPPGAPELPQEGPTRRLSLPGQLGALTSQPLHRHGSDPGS
Tyrosine-protein kinase BTK (Homo sapiens), sequence (Q06187 whole entry): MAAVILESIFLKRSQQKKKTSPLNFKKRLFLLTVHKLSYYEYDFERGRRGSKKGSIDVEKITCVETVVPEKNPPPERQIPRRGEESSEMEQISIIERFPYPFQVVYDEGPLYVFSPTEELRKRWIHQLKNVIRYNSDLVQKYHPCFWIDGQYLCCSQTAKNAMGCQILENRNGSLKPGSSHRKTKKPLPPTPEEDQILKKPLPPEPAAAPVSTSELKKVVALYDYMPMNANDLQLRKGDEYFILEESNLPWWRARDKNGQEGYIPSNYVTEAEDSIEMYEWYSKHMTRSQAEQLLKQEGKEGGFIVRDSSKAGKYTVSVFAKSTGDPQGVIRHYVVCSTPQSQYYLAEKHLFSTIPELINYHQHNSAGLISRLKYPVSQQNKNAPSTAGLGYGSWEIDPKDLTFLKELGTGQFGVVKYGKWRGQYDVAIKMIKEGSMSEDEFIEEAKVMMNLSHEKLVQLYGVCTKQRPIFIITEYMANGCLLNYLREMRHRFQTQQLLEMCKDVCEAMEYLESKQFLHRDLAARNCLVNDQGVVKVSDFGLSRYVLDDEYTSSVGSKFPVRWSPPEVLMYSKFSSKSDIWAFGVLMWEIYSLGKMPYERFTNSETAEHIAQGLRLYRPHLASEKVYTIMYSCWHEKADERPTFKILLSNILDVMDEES
Vascular endothelial growth factor receptor 2 (Homo sapiens), sequence (P35968 whole entry): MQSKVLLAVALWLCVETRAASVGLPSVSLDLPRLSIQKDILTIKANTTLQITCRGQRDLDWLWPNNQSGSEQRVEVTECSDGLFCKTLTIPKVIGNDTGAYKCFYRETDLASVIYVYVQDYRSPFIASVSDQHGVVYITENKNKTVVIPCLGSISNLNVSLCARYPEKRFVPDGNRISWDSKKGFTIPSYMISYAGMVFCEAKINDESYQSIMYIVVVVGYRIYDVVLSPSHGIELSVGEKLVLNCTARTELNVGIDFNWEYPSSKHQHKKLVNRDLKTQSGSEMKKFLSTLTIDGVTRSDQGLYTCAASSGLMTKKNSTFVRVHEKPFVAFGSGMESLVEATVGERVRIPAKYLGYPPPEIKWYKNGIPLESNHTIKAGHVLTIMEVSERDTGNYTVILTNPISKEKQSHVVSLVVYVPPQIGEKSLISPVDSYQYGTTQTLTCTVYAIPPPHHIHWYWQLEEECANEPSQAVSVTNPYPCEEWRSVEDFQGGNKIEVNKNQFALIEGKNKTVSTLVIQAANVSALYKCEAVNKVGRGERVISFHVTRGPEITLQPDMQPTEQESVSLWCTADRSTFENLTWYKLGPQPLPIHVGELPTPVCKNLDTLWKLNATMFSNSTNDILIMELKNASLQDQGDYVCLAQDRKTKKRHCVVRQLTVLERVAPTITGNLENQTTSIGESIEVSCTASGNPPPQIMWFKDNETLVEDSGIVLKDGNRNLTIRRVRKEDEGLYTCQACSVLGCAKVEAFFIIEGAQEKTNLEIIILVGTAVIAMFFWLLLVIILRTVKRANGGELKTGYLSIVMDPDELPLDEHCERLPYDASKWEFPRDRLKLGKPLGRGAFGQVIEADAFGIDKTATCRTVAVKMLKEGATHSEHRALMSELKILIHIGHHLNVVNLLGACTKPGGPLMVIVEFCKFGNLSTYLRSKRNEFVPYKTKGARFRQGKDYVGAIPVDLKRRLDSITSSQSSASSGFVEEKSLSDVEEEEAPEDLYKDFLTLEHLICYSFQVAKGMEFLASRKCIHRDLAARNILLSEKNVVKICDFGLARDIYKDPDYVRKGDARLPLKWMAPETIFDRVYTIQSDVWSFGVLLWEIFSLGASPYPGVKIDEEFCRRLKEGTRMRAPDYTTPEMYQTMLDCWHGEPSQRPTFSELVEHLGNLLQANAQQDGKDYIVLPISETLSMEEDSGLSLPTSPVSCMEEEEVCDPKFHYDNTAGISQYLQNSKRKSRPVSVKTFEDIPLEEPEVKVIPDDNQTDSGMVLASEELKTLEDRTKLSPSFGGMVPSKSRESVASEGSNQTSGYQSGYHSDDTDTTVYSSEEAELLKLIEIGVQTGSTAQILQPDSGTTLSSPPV
Macrophage colony-stimulating factor 1 receptor (Mus musculus), sequence (P09581 whole entry): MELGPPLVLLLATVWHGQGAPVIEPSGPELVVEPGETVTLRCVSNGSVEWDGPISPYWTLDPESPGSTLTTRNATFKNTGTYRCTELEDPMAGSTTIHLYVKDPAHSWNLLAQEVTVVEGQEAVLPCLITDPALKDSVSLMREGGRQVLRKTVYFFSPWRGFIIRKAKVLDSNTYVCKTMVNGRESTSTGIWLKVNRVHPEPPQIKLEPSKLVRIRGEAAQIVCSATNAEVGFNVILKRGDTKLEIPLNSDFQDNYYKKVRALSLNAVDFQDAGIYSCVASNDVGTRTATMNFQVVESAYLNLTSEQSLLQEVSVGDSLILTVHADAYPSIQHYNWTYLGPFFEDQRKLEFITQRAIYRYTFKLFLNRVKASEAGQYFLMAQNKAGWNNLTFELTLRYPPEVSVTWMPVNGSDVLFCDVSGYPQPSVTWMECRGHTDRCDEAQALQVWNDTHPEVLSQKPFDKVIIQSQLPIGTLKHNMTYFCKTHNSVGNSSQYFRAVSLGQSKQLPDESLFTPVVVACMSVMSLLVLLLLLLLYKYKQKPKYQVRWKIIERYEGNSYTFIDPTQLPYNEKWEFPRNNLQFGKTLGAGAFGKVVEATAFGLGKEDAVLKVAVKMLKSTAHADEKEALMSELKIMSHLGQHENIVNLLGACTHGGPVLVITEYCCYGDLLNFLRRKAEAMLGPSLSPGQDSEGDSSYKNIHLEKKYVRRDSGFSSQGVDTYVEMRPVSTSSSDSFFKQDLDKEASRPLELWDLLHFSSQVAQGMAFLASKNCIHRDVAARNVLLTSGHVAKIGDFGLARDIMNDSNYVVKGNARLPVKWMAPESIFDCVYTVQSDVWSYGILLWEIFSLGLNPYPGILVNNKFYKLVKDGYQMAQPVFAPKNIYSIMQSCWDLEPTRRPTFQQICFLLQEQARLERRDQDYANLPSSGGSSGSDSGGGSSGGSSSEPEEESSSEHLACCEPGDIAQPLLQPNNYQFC

For `Cc1ccc(C(=O)Nc2ccc(Cl)cc2)cc1C#Cc1cc(-c2cnn(C)c2)cnc1N`, the inhibition was determined as 16.2% in data set [1]; 1.5% in data set [2]; 92.3% in data set [3]; 14.7% in data set [4]; 8% in data set [5]; 9.5% in data set [8]. Also, the inhibition in data set [11] was 98.3%; in data set [13], “Dose-dependent effect”; in data set [14], 95.5%; in data set [15] it was 61.7%; in [17] it was 36.2%. Besides, the concentration for half-maximal inhibition (IC50) in data set [6] was 0.7 nM; in the data set on RAW264.7 it was 130 nM; in data set [12], greater than 40000 nM. Further, the half-life in data set [7] was 3.33 h. For the same compound, in [9], the Vd came out at 6.34 L/kg. The compound also showed a mean residence time MRT inf in data set [10] of 5.42 h. The compound also registered an exposure AUC(0-t) in data set [16] of 729 ng·h/mL. The clearance in data set [18] stood at 46 mL/min/kg.
